From publication PMC4000071 (Journal of Toxicologic Pathology, 2014)
Where two headings read alike, the source gives them in different places.

Experiments:
p-glycoprotein = conditions: cited from earlier work
[1] = molecular target: 5-HT1B receptors in the rat cerebral cortex (Rattus norvegicus, UniProt P28564); experiment: 5-HT1B receptor binding in rat cerebral cortex
guinea pig = conditions: 0.6 µmol/kg. p.o.; cited from earlier work
brain 5-HT1B receptors [2] = conditions: cited from earlier work
dogs = experiment: cardiovascular telemetry study in dogs; assay type: in vivo; conditions: dog
dog pharmacokinetics = assay type: in vivo
[3] = rat systemic and brain exposure; assay type: in vivo; conditions: 25 mg/kg/day (NOEL for neuropathology), unpublished results
brain 5-HT1B receptors [4] = conditions: non-human primates; cited from earlier work
adrenergic α1D receptor = molecular target: T1, adrenergic α1D receptor (Homo sapiens, UniProt P25100); experiment: secondary pharmacology screens, α1D; assay type: binding; conditions: 10 µM
T1 sequence (P25100 1-572): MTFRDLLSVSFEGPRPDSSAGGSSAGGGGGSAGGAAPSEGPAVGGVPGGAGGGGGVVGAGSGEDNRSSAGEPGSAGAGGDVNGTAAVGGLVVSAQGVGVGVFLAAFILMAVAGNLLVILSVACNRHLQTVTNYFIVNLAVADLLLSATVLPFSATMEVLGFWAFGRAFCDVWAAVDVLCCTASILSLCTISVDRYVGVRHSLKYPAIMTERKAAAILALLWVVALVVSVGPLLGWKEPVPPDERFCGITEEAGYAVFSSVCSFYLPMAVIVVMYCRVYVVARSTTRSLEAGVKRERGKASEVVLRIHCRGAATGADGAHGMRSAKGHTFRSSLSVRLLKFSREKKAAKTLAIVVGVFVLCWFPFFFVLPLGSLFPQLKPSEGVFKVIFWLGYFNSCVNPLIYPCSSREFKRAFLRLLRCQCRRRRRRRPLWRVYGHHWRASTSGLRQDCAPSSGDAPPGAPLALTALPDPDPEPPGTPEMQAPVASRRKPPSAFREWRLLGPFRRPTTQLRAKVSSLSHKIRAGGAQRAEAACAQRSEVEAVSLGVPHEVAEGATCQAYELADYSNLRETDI

rat [5] = experiment: rat 1- and 3-month repeat dose toxicity; assay type: in vivo
[6] = test system: mitochondrial oxidative phosphorylation; experiment: mitochondrial oxidative phosphorylation inhibition; assay type: biochemical; conditions: unpublished data
adrenergic α1A receptor = molecular target: T2, adrenergic α1A receptor (Homo sapiens, UniProt P35348); experiment: secondary pharmacology screens, α1A; assay type: biochemical; conditions: 10 µM
T2 sequence (P35348 1-466): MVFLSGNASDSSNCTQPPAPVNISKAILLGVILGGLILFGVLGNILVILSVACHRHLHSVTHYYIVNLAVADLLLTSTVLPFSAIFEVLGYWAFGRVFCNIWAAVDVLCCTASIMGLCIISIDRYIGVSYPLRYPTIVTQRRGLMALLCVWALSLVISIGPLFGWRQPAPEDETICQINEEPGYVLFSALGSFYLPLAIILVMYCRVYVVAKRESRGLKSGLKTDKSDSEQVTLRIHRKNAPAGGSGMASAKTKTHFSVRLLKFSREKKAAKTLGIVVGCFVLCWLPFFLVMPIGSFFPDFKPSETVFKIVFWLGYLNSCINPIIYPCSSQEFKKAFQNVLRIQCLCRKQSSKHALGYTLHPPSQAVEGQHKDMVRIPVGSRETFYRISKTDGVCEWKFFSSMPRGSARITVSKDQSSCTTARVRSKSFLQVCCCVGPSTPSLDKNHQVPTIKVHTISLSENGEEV

[7] = cited from earlier work
healthy volunteers = conditions: single ascending oral doses from 1 to 40 mg; cited from earlier work
rat [8] = experiment: 14-day rat study; assay type: in vivo; conditions: 14-day study, unpublished data
1-month = assay type: in vivo, beagle dogs; conditions: dog; for mean brain concentration relative to that at 2.3 mg/kg: 4 weeks
Outline: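 Beagles (7 males, 5 females) were dosed once daily by oral gavage for 4 weeks at 0, 2.3, 14 or 47 mg/kg/day. The vehicle was 0.1 M lactic acid in water (pH 3.0) at 5 mL/kg. Plasma was sampled on Days 1, 7 and 28. At necropsy, brain stem, hippocampus and frontal lobe were taken for drug measurement. Terminal plasma and brain concentrations are reported.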

beagle dogs = experiment: 1-month; assay type: in vivo

Chain of 5-HT1B receptors in the rat cerebral cortex (P28564 whole entry): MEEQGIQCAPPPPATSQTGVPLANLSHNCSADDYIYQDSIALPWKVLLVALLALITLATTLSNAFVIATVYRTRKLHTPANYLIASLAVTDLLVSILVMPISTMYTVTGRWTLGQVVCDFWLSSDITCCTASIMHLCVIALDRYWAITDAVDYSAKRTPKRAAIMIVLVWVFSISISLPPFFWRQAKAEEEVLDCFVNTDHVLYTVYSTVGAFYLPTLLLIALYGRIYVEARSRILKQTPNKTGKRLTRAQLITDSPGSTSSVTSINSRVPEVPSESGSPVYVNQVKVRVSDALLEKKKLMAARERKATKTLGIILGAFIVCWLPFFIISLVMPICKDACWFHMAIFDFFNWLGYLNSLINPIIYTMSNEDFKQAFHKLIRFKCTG

SMILES: COc1cc2c(c(N3CCN(C)CC3)c1)O[C@@H](C(=O)Nc1ccc(N3CCOCC3)cc1)CC2 [AZD3783, (2R)-6-methoxy-8-(4-methylpiperazin-1-yl)-N-(4-morpholin-4-ylphenyl) chromane-2-carboxamide]
- p-glycoprotein substrate (p-glycoprotein): not likely to be a p-glycoprotein substrate
- Ki ([1]; rat cerebral cortex): 51 nM
- affinity lower than for the guinea pig or human 5-HT1B receptors ([1]; rat vs guinea pig or human): approximately 4 fold
- anxiolytic and anti-depressant efficacy (guinea pig): elicit effects indicative of anxiolytic and anti-depressant efficacy
- extracellular serotonin in the brain (guinea pig): increase extracellular serotonin in the brain
- binding to brain 5-HT1B receptors (PET) (brain 5-HT1B receptors [2]; human subjects): bind dose-dependently
- receptor occupancy in brain region (brain 5-HT1B receptors [2]; man, 5 mg dose): 50%
- cardiovascular effect (telemetry) (dogs; 14 mg/kg/day): no effect
- cardiovascular effect (telemetry) (dogs; 47 mg/kg): modest tachycarda with decrease in blood pressure
- steady state volume of distribution (dog pharmacokinetics): 4.3 L/kg
- plasma clearance (dog pharmacokinetics; after IV dosing): 18 mL/min/kg
- F (oral) (dog pharmacokinetics; oral dosing): 58%
- AUC [3]: 84 µM·h
- binding to brain 5-HT1B receptors (PET) (brain 5-HT1B receptors [4]): bind dose-dependently
- binding to adrenergic α1D receptor (adrenergic α1D receptor): binds
- PLD (rat [5]): caused generalized PLD
- nervous tissue pathology (rat [5]; 1 month, 126 mg/kg/day): minimal neuronal vacuolation in the DRG and brain stem
- nervous tissue pathology (DRG, brain stem, spinal cord) (rat [5]; 3 months, 100 mg/kg/day, unpublished results): minimal to slight neuronal vacuolation with eosinophilic deposits
- inhibition of mitochondrial oxidative phosphorylation [6]: not a direct inhibitor
- activity at adrenergic α1A receptor (adrenergic α1A receptor): antagonist
- blood brain barrier crossing [7]: readily crosses the blood brain barrier
- tolerability (healthy volunteers): well tolerated
- PLD in tissues (rat [8]): dose-dependent PLD in a limited number of tissues
- mean brain concentration relative to that at 2.3 mg/kg (1-month; 14 mg/kg): 38 fold
- mean brain concentration relative to that at 2.3 mg/kg (1-month; 47 mg/kg): 460 fold
- brain/plasma concentration ratio (1-month; across the dose range, after 4 weeks of dosing): approximately 4
- brain microscopic findings (beagle dogs; 2.3 mg/kg/day, 4 weeks): No treatment-related microscopic change in the brain
- brain microscopic findings, other three dogs (beagle dogs; 47 mg/kg/day, 4 weeks): minimal to moderate foamy cytoplasmic vacuolation of neurons
- mortality (beagle dogs; a male in the 47 mg/kg/day group, severe clinical signs): euthanized on Day 20
- brain microscopic findings, decedant (beagle dogs; male, 47 mg/kg/day, euthanized Day 20): neuronal degeneration and necrosis microscopically, accompanied by minimal gliosis in the medulla oblongata
- brain microscopic findings (beagle dogs; two dogs, 14 mg/kg/day, 4 weeks): minimal granular, yellowish pigmentation in the cytoplasm of neurons in the medulla oblongata
